Consider nine molecules from ChEMBL document CHEMBL3785077 (J Med Chem, 2016).

Calls of active or inactive are those of the source. The calls are words filed in the database; no cut-off is given here.

The target in data set [1] is T1, Acetylcholinesterase (Homo sapiens, UniProt P22303). Kind of data set: Inhibition of human acetylcholinesterase using […] as substrate at 10 uM preincubated for 4.5 mins followed by substrate addition measured after 2.5 mins by Ellman's spectrophotometric method.
Data set [2] in a line: Antioxidant activity assessed as trolox equivalents of AAPH radical scavenging activity preincubated for 15 mins followed by AAPH addition measured every 60 secs for 90 mins by ORAC assay. Type of data set: physicochemical. Conditions: 1.5 h. The gist of the method: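 ORAC-FL: compound (1−5 μM) with fluorescein (300 nM final) in 75 mM phosphate buffer pH 7.4, 15 min at 37 °C, then AAPH (12 mM final). Fluorescence read every 60 s for 90 min (ex 485/em 535 nm). […] Samples in quadruplicate, ≥4 independent runs.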

A short description of data set [3]: Neurotoxicity against mouse HT22 cells assessed as decrease in cell viability at 25 uM after 24 hrs by MTT assay. Conditions: ht-22, 24 h. Type of data set: toxicity, cell-based. The gist of the method: (§1)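 Murine hippocampal HT-22 cells in high-glucose DMEM with 10% heat-inactivated FCS, 37 °C, 5% CO2. […] MTT 3 h, SDS lysis, absorbance at 560 nm, viability as % of untreated cells.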
Background: Formazan colour is commonly taken as a measure of viable cells.

For data set [4], the system named is HT-22. Kind of data set: Neuroprotective activity against glutamate-induced oxycytotic cell death in mouse HT22 cells assessed as cell viability at 5 to 25 uM after 24 hrs by MTT assay. Type of data set: functional, cell-based. The gist of the method:
as §1

Data set [5] can be described thus: Neurotoxicity against mouse HT22 cells assessed as cell viability up to 10 uM after 24 hrs by MTT assay. Type of data set: toxicity, cell-based, HT-22. Particulars: read-out: Activity. The gist of the method:
as §1

In data set [6] the target is T2, Cholinesterase (Equus caballus, UniProt P81908). Kind of data set: Inhibition of equine serum butyrylcholinesterase using […] as substrate preincubated for 30 mins followed by substrate addition measured after 2.5 mins by Ellman's spectrophotometric method. The gist of the method: (§2)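 Ellman assay at 25 °C in phosphate buffer pH 8.0. Enzyme (AChE from human erythrocytes, BChE from equine or human serum; 2.5 units/mL stock with 2 mg/mL BSA) and DTNB (0.3 mM in assay) preincubated with compound from ethanol stocks (1 nM−1 mM in assay). Ethanol control, triplicates, IC50 from activity vs log concentration.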
For orientation: Ellman's reagent forms a yellow product with free thiols.

For data set [7], the target named is Cholinesterase (Equus caballus) (UniProt P81908). In words: Pseudo-irreversible inhibition of equine serum butyrylcholinesterase assessed as decarbamoylation rate using […] as substrate preincubated for 1 hr followed by 1000 fold dilution. The gist of the method: (§3)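 Enzyme incubated 1 h with inhibitor at a fully inhibiting concentration, then diluted 1:1000 in assay buffer. Activity measured by Ellman assay at various times after dilution, with uninhibited enzyme treated the same way as control. First-order fit of activity recovery gives k4.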

Data set [8] shares this target. In words: Pseudo-irreversible inhibition of equine serum butyrylcholinesterase assessed as apparent affinity between enzyme and inhibitor at equilibrium state using p-nitrophenyl butyrate as substrate preincubated for 5 to 40 mins followed by substrate addition by double reciprocal plot analysis.
The target is the same in data set [9]. In words: Pseudo-irreversible inhibition of equine serum butyrylcholinesterase assessed as carbamoylation rate of inhibitor from reversible enzyme inhibitor complex to carbamoylated enzyme using p-nitrophenyl butyrate as substrate preincubated for 5 to 40 mins followed by substrate addition by double reciprocal plot analysis.
The target is the same in data set [10]. Kind of data set: Pseudo-irreversible inhibition of equine serum butyrylcholinesterase assessed as ratio of carbamoylation rate of inhibitor to apparent affinity between enzyme and inhibitor at equilibrium state using p-nitrophenyl butyrate as substrate preincubated for 5 to 40 mins followed by substrate addition by double reciprocal plot analysis.
Data set [11] addresses T1, Acetylcholinesterase. Kind of data set: Inhibition of human acetylcholinesterase using […] as substrate preincubated for 30 mins followed by substrate addition measured after 2.5 mins by Ellman's spectrophotometric method. The gist of the method:
as §2

Data set [12] deals with T1, Acetylcholinesterase. In words: Inhibition of human acetylcholinesterase using […] as substrate at 100 uM preincubated for 4.5 mins followed by substrate addition measured after 2.5 mins by Ellman's spectrophotometric method.
Data set [13] concerns the target Cholinesterase (Equus caballus) (UniProt P81908). Kind of data set: Pseudo-irreversible inhibition of equine serum butyrylcholinesterase assessed as half life for carbamoylated enzyme using […] as substrate preincubated for 1 hr followed by 1000 fold dilution. The gist of the method: as §3
The target of data set [14] is Cholinesterase (Homo sapiens, UniProt P06276). Kind of data set: Inhibition of human butyrylcholinesterase using […] as substrate preincubated for 30 mins followed by substrate addition measured after 2.5 mins by Ellman's spectrophotometric method. The gist of the method:
(§4)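 Ellman assay at 25 °C in phosphate buffer pH 8.0. Enzyme (AChE from human erythrocytes, BChE from equine or human serum; 2.5 units/mL stock with 2 mg/mL BSA) and DTNB (0.3 mM in assay) preincubated with compound from ethanol stocks (1 nM−1 mM in assay). Acetyl- or butyrylthiocholine added (452 μM in assay), absorbance at 412 nm after 2.5 min. Ethanol control, triplicates, IC50 from activity vs log concentration.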

Data set [15] has as its target T1, Acetylcholinesterase. Kind of data set: Inhibition of human acetylcholinesterase using […] as substrate preincubated for 4.5 mins followed by substrate addition measured after 2.5 mins by Ellman's spectrophotometric method. The gist of the method:
as §4

For data set [16], the system named is HT-22. In words: Neuroprotective activity against glutamate-induced oxycytotic cell death in mouse HT22 cells assessed as cell viability at 25 uM after 24 hrs by MTT assay. Type of data set: functional, cell-based. The gist of the method:
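Murine hippocampal HT-22 cells in high-glucose DMEM with 10% heat-inactivated FCS, 37 °C, 5% CO2. MTT (4 mg/mL in PBS, diluted 1:10 in medium) for 3 h, lysis in 10% SDS pH 4.1, absorbance 560 nm; viability as % of untreated cells.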

Data set [17] can be described thus: Neurotoxicity against mouse HT22 cells assessed as cell viability at 1 and 5 uM after 24 hrs by MTT assay. Type of data set: toxicity, cell-based. Conditions: ht-22, 24 h. The gist of the method:
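HT-22 murine hippocampal cells grown in high-glucose DMEM plus 10% heat-inactivated FCS at 37 °C, 5% CO2. After 24 h culture in plates, treated 24 h with compound (DMSO ≤0.1% final) without glutamate. Viability read by MTT (3 h), SDS lysis buffer pH 4.1, absorbance at 560 nm, given as percent of untreated control.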

The target in data set [18] is T2, Cholinesterase. In words: Inhibition of equine serum butyrylcholinesterase using […] as substrate preincubated for 4.5 mins followed by substrate addition measured after 2.5 mins by Ellman's spectrophotometric method. The gist of the method:
as §4

The test system of data set [19] is HT-22. Kind of data set: Neuroprotective activity against glutamate-induced oxycytotic cell death in mouse HT22 cells assessed as cell viability at 5 uM after 24 hrs by MTT assay. Type of data set: functional, cell-based. The gist of the method:
(§5)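 Murine hippocampal HT-22 cells in high-glucose DMEM with 10% heat-inactivated FCS, 37 °C, 5% CO2. […] MTT (4 mg/mL in PBS, diluted 1:10 in medium) for 3 h, lysis in 10% SDS pH 4.1, absorbance 560 nm; viability as % of untreated cells.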

Data set [20] concerns the target T1, Acetylcholinesterase. In words: Inhibition of human acetylcholinesterase using […] as substrate at 50 uM preincubated for 4.5 mins followed by substrate addition measured after 2.5 mins by Ellman's spectrophotometric method.
In data set [21] the test system is HT-22. Kind of data set: Neuroprotective activity against glutamate-induced oxycytotic cell death in mouse HT22 cells assessed as cell viability at 1 uM after 24 hrs by MTT assay. Type of data set: functional, cell-based. The gist of the method:
as §5

T1 sequence (P22303 whole entry): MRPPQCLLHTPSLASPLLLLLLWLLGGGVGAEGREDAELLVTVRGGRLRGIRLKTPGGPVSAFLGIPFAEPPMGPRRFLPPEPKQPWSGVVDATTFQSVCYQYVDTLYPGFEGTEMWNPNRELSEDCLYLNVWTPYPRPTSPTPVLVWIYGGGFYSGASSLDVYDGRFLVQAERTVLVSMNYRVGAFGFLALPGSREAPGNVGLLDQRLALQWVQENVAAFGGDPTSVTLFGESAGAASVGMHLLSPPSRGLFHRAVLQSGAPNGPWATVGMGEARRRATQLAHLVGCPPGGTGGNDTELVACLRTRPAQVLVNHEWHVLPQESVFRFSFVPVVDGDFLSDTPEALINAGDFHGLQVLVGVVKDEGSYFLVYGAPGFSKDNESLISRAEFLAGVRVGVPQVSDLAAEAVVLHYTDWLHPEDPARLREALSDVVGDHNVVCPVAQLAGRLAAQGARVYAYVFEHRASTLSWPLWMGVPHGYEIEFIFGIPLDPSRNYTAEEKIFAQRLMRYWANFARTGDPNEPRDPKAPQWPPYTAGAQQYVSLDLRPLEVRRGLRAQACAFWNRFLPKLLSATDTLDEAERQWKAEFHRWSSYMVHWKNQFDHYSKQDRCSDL
T2 sequence (P81908 whole entry): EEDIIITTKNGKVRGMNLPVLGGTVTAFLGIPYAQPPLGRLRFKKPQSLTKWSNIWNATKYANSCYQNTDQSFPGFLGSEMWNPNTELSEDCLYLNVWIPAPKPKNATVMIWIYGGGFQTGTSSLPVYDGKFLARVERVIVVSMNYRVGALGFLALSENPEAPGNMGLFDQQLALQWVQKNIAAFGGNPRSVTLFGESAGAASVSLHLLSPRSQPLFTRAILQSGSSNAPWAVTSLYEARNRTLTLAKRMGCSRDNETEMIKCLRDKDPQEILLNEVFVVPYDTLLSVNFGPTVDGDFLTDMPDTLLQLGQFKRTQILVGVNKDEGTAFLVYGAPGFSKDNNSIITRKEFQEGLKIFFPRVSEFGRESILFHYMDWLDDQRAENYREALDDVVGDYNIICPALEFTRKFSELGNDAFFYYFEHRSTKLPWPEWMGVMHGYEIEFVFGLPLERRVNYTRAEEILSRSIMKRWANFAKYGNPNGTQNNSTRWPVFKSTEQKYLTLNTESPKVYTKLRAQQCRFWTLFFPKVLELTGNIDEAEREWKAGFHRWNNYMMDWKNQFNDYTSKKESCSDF
Cholinesterase (Equus caballus), sequence (P81908 whole entry): as above
Cholinesterase (Homo sapiens, UniProt P06276), sequence (P06276 whole entry): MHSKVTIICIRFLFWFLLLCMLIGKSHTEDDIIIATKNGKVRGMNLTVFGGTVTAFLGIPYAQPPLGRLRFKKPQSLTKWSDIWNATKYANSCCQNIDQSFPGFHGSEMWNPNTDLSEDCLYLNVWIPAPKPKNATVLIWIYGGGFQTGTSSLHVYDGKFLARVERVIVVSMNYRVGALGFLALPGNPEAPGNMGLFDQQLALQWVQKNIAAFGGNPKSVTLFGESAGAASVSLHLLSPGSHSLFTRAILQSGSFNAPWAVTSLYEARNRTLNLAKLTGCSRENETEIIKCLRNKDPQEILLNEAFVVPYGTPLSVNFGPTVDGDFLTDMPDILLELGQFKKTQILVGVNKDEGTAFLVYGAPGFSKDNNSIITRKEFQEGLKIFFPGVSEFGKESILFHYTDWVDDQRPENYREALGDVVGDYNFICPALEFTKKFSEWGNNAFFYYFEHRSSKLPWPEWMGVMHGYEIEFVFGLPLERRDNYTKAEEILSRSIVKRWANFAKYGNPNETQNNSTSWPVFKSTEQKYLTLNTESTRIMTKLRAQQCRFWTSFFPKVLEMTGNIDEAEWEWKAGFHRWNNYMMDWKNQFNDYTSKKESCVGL

As a reminder, the inhibition is the drop in the measured response relative to a control, in per cent. For orientation: IC50 means the concentration that gives 50% inhibition. At Acetylcholinesterase [1], `CCCCCCCNC(=O)Oc1ccc2c(c1)CN(Cc1ccccc1)C(c1ccccc1)N2C` (configuration not stated) showed an inhibition of 17%. The figures for the Activity in [2] and in data set [3] were 1.7 equiv and “Non-toxic”, respectively. In addition, the outcome in the data set with HT-22 [4] was Active. Also, in data set [5], the viability at 24 h was more than 80%. Moreover, at Cholinesterase [6], the half-inhibitory concentration (IC50) was determined as 34 nM.

With `CNC(=O)Oc1ccc2c(c1)[C@]1(C)CCN(C)[C@@H]1N2C`, the K in data set [7] amounted to 0.25 h⁻¹; in data set [8], 280 nM; in data set [9], 0.3 min⁻¹.

With `CCCCCCCNC(=O)Oc1ccc2c(c1)CN(C)C(c1ccc(F)cc1)N2C` (configuration not stated), the K in data set [8] is 24.5 nM; in data set [9] it was 0.14 min⁻¹. Besides, in [10], the Ratio is 5.71 µM⁻¹ min⁻¹. The IC50 against Cholinesterase [6] worked out at 44 nM; against Acetylcholinesterase [11] it was 1610 nM.

For the molecule `CCCCCCCNC(=O)Oc1ccc2c(c1)CN(C)C(c1cccs1)N2C` (configuration not stated), the K came out at 0.14 h⁻¹ in data set [7], 14.3 nM in data set [8] and 0.14 min⁻¹ in data set [9]. Besides, the inhibition against Acetylcholinesterase [12] is 0%. The Activity in [2] turned out to be 0.2 equiv. Besides, the Ratio in data set [10] worked out at 9.79 µM⁻¹ min⁻¹. In addition, the T1/2 in data set [13] was 5 h. Besides, in the data set with HT-22 [4], the outcome was Active. Besides, the viability at 24 h in [5] is more than 80%. Also, the IC50 against Cholinesterase [14] was 13 nM; at Cholinesterase [6], 14 nM.

On to `CCCCCCCNC(=O)Oc1ccc2c(c1)CN(C)C(c1ccccc1)N2C` (configuration not stated), for which the figures for the K in data set [7], in data set [8] and in data set [9] were 0.14 h⁻¹, 226 nM and 0.13 min⁻¹, respectively. Also, at Acetylcholinesterase [12], the inhibition was found to be 4%. Further, the Activity in data set [2] is reported as 0.2 equiv. Moreover, the Ratio in [10] was determined as 0.57 µM⁻¹ min⁻¹. Moreover, in [13], the T1/2 was determined as 5 h. In addition, in the data set on HT-22 [4], the outcome was Active. For the same molecule, in data set [5], the viability at 24 h was more than 80%. On Cholinesterase [6], inhibition was half-maximal at 106 nM (IC50).

Regarding `COc1ccc(C2N(C)Cc3cc(O)ccc3N2C)cc1` (configuration not stated), the IC50 against Acetylcholinesterase [15] was 104000 nM; on Cholinesterase [18], 39500 nM. The outcome in the data set with HT-22 [16] was inactive. In addition, the Activity in data set [2] is 3.7 equiv; in data set [17] it was “Non-toxic”. In the data set on HT-22 [19], the result was Active.

The molecule `CN1Cc2cc(O)ccc2N(C)C1c1ccc2ccccc2c1` (configuration not stated) returned an IC50 against Cholinesterase [18] of 16500 nM. At Acetylcholinesterase [20], this molecule returned an inhibition of 9%.

With `CN1c2ccc(O)cc2CN(Cc2ccccc2)C1c1ccccc1` (configuration not stated), the result in the data set with HT-22 [16] was inactive. The Activity in [2] was 3.9 equiv; in data set [17], “Non-toxic”. Further, the outcome in the data set on HT-22 [21] and with HT-22 [19] was Active. This molecule also returned an IC50 at Cholinesterase [18] of 14800 nM. In addition, the inhibition at Acetylcholinesterase [20] stood at 16%.

In the case of `CCCCCCCNC(=O)Oc1ccc2c(c1)CN(C)C(c1cc[nH]c1)N2C` (configuration not stated), the figures for the IC50 against Cholinesterase [6] and on Acetylcholinesterase [11] were 23 nM and 852 nM, respectively.
